According to ChEMBL document CHEMBL3352325, “Synthesis and biological evaluation of novel aniline-derived asiatic acid derivatives as potential anticancer agents” (Eur J Med Chem, 2014):

Tested on: MGC-803
Assay: Cytotoxicity against human MGC803 cells after 48 hrs by MTT assay
Assay type: functional, cell-based
Settings: MGC-803, 48 h
Outline: (§1)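 Cells grown in medium with 10% heat-inactivated FBS, 5% CO2, 37 °C. Compounds given in medium with 1% DMSO at 1.25–20 graded concentrations; 1% DMSO medium served as control. MTT (5 mg/mL) added, formazan dissolved in DMSO, absorbance read at 570/630 nm. Survival expressed relative to negative control. IC50 by Bliss method (n=5), at least three independent experiments, mean ± SD.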

Q: Which IC50 does the source give for `COc1ccc(NC(=O)[C@]23CC[C@@H](C)[C@H](C)[C@H]2C2=CC(=O)[C@@H]4[C@@]5(C)C[C@@H](O)[C@H](O)[C@@](C)(CO)[C@@H]5CC[C@@]4(C)[C@]2(C)CC3)cc1` here?
A: The IC50 was 30.1 µM.

Q: For `C[C@H]1[C@H](C)CC[C@]2(C(=O)Nc3ccc(F)c(Cl)c3)CC[C@]3(C)C(=CC(=O)[C@@H]4[C@@]5(C)C[C@@H](O)[C@H](O)[C@@](C)(CO)[C@@H]5CC[C@]43C)[C@H]12`, which IC50 is on record?
A: Its IC50 is 14.1 µM.

Q: Which IC50 does the source give for `C[C@H]1[C@H](C)CC[C@]2(C(=O)Nc3ccc(Br)cc3)CC[C@]3(C)C(=CC(=O)[C@@H]4[C@@]5(C)C[C@@H](O)[C@H](O)[C@@](C)(CO)[C@@H]5CC[C@]43C)[C@H]12` here?
A: Its IC50 is 20.6 µM.

Q: With `Cc1ccc(C)c(NC(=O)[C@]23CC[C@@H](C)[C@H](C)[C@H]2C2=CC(=O)[C@@H]4[C@@]5(C)C[C@@H](O)[C@H](O)[C@@](C)(CO)[C@@H]5CC[C@@]4(C)[C@]2(C)CC3)c1` as the molecule, how does the IC50 read?
A: The IC50 was 20.7 µM.

Q: For `C[C@H]1[C@H](C)CC[C@]2(C(=O)Nc3ccc(Cl)c(Cl)c3)CC[C@]3(C)C(=CC(=O)[C@@H]4[C@@]5(C)C[C@@H](O)[C@H](O)[C@@](C)(CO)[C@@H]5CC[C@]43C)[C@H]12`, which IC50 is on record?
A: Its IC50 is 13.9 µM.

Tested on: NCI-H460
Assay: Cytotoxicity against human NCI-H460 cells after 48 hrs by MTT assay
Assay type: functional, cell-based
Settings: NCI-H460, 48 h
Outline: as §1

Q: Which IC50 does the source give for `COc1ccc(NC(=O)[C@]23CC[C@@H](C)[C@H](C)[C@H]2C2=CC(=O)[C@@H]4[C@@]5(C)C[C@@H](O)[C@H](O)[C@@](C)(CO)[C@@H]5CC[C@@]4(C)[C@]2(C)CC3)cc1` here?
A: Its IC50 is over 100 µM.

Q: For `C[C@H]1[C@H](C)CC[C@]2(C(=O)Nc3ccc(F)c(Cl)c3)CC[C@]3(C)C(=CC(=O)[C@@H]4[C@@]5(C)C[C@@H](O)[C@H](O)[C@@](C)(CO)[C@@H]5CC[C@]43C)[C@H]12`, which IC50 is on record?
A: Its IC50 is 24.2 µM.

Q: With `C[C@H]1[C@H](C)CC[C@]2(C(=O)Nc3ccc(Br)cc3)CC[C@]3(C)C(=CC(=O)[C@@H]4[C@@]5(C)C[C@@H](O)[C@H](O)[C@@](C)(CO)[C@@H]5CC[C@]43C)[C@H]12` as the molecule, how does the IC50 read?
A: Its IC50 is 31.2 µM.

Q: For `Cc1ccc(C)c(NC(=O)[C@]23CC[C@@H](C)[C@H](C)[C@H]2C2=CC(=O)[C@@H]4[C@@]5(C)C[C@@H](O)[C@H](O)[C@@](C)(CO)[C@@H]5CC[C@@]4(C)[C@]2(C)CC3)c1`, which IC50 is on record?
A: Its IC50 is 27.5 µM.

Q: Which IC50 does the source give for `C[C@H]1[C@H](C)CC[C@]2(C(=O)Nc3ccc(Cl)c(Cl)c3)CC[C@]3(C)C(=CC(=O)[C@@H]4[C@@]5(C)C[C@@H](O)[C@H](O)[C@@](C)(CO)[C@@H]5CC[C@]43C)[C@H]12` here?
A: Its IC50 is 21.4 µM.

Tested on: HepG2
Assay: Cytotoxicity against human HepG2 cells after 48 hrs by MTT assay
Assay type: functional, cell-based
Settings: HepG2, 48 h
Outline: as §1

Q: Which IC50 does the source give for `COc1ccc(NC(=O)[C@]23CC[C@@H](C)[C@H](C)[C@H]2C2=CC(=O)[C@@H]4[C@@]5(C)C[C@@H](O)[C@H](O)[C@@](C)(CO)[C@@H]5CC[C@@]4(C)[C@]2(C)CC3)cc1` here?
A: Its IC50 is 16.6 µM.

Q: With `C[C@H]1[C@H](C)CC[C@]2(C(=O)Nc3ccc(F)c(Cl)c3)CC[C@]3(C)C(=CC(=O)[C@@H]4[C@@]5(C)C[C@@H](O)[C@H](O)[C@@](C)(CO)[C@@H]5CC[C@]43C)[C@H]12` as the molecule, how does the IC50 read?
A: The IC50 was 19.4 µM.

Q: Which IC50 does the source give for `C[C@H]1[C@H](C)CC[C@]2(C(=O)Nc3ccc(Br)cc3)CC[C@]3(C)C(=CC(=O)[C@@H]4[C@@]5(C)C[C@@H](O)[C@H](O)[C@@](C)(CO)[C@@H]5CC[C@]43C)[C@H]12` here?
A: Its IC50 is 21.3 µM.

Q: With `Cc1ccc(C)c(NC(=O)[C@]23CC[C@@H](C)[C@H](C)[C@H]2C2=CC(=O)[C@@H]4[C@@]5(C)C[C@@H](O)[C@H](O)[C@@](C)(CO)[C@@H]5CC[C@@]4(C)[C@]2(C)CC3)c1` as the molecule, how does the IC50 read?
A: The IC50 was 25.5 µM.

Q: For `C[C@H]1[C@H](C)CC[C@]2(C(=O)Nc3ccc(Cl)c(Cl)c3)CC[C@]3(C)C(=CC(=O)[C@@H]4[C@@]5(C)C[C@@H](O)[C@H](O)[C@@](C)(CO)[C@@H]5CC[C@]43C)[C@H]12`, which IC50 is on record?
A: Its IC50 is 13.8 µM.

Tested on: HeLa
Assay: Cytotoxicity against human HeLa cells after 48 hrs by MTT assay
Assay type: functional, cell-based
Settings: not given
Outline: as §1

Q: With `COc1ccc(NC(=O)[C@]23CC[C@@H](C)[C@H](C)[C@H]2C2=CC(=O)[C@@H]4[C@@]5(C)C[C@@H](O)[C@H](O)[C@@](C)(CO)[C@@H]5CC[C@@]4(C)[C@]2(C)CC3)cc1` as the molecule, how does the IC50 read?
A: Its IC50 is over 100 µM.

Q: Which IC50 does the source give for `C[C@H]1[C@H](C)CC[C@]2(C(=O)Nc3ccc(F)c(Cl)c3)CC[C@]3(C)C(=CC(=O)[C@@H]4[C@@]5(C)C[C@@H](O)[C@H](O)[C@@](C)(CO)[C@@H]5CC[C@]43C)[C@H]12` here?
A: The IC50 was 14.2 µM.

Q: Which IC50 does the source give for `C[C@H]1[C@H](C)CC[C@]2(C(=O)Nc3ccc(Br)cc3)CC[C@]3(C)C(=CC(=O)[C@@H]4[C@@]5(C)C[C@@H](O)[C@H](O)[C@@](C)(CO)[C@@H]5CC[C@]43C)[C@H]12` here?
A: Its IC50 is 18.5 µM.

Q: For `Cc1ccc(C)c(NC(=O)[C@]23CC[C@@H](C)[C@H](C)[C@H]2C2=CC(=O)[C@@H]4[C@@]5(C)C[C@@H](O)[C@H](O)[C@@](C)(CO)[C@@H]5CC[C@@]4(C)[C@]2(C)CC3)c1`, which IC50 is on record?
A: The IC50 was 16 µM.

Q: With `C[C@H]1[C@H](C)CC[C@]2(C(=O)Nc3ccc(Cl)c(Cl)c3)CC[C@]3(C)C(=CC(=O)[C@@H]4[C@@]5(C)C[C@@H](O)[C@H](O)[C@@](C)(CO)[C@@H]5CC[C@]43C)[C@H]12` as the molecule, how does the IC50 read?
A: Its IC50 is 12.4 µM.

Tested on: not listed separately
Assay: Cytotoxicity against human SMMC-7404 cells after 48 hrs by MTT assay
Assay type: functional, cell-based
Settings: SMMC-7404, 48 h
Outline: as §1

Q: Which IC50 does the source give for `COc1ccc(NC(=O)[C@]23CC[C@@H](C)[C@H](C)[C@H]2C2=CC(=O)[C@@H]4[C@@]5(C)C[C@@H](O)[C@H](O)[C@@](C)(CO)[C@@H]5CC[C@@]4(C)[C@]2(C)CC3)cc1` here?
A: The IC50 was over 100 µM.

Q: With `C[C@H]1[C@H](C)CC[C@]2(C(=O)Nc3ccc(F)c(Cl)c3)CC[C@]3(C)C(=CC(=O)[C@@H]4[C@@]5(C)C[C@@H](O)[C@H](O)[C@@](C)(CO)[C@@H]5CC[C@]43C)[C@H]12` as the molecule, how does the IC50 read?
A: The IC50 was 19.1 µM.

Q: With `C[C@H]1[C@H](C)CC[C@]2(C(=O)Nc3ccc(Br)cc3)CC[C@]3(C)C(=CC(=O)[C@@H]4[C@@]5(C)C[C@@H](O)[C@H](O)[C@@](C)(CO)[C@@H]5CC[C@]43C)[C@H]12` as the molecule, how does the IC50 read?
A: The IC50 was over 100 µM.

Q: With `Cc1ccc(C)c(NC(=O)[C@]23CC[C@@H](C)[C@H](C)[C@H]2C2=CC(=O)[C@@H]4[C@@]5(C)C[C@@H](O)[C@H](O)[C@@](C)(CO)[C@@H]5CC[C@@]4(C)[C@]2(C)CC3)c1` as the molecule, how does the IC50 read?
A: Its IC50 is 15.7 µM.

Q: With `C[C@H]1[C@H](C)CC[C@]2(C(=O)Nc3ccc(Cl)c(Cl)c3)CC[C@]3(C)C(=CC(=O)[C@@H]4[C@@]5(C)C[C@@H](O)[C@H](O)[C@@](C)(CO)[C@@H]5CC[C@]43C)[C@H]12` as the molecule, how does the IC50 read?
A: The IC50 was 17.2 µM.

Tested on: HUVEC
Assay: Cytotoxicity against human HUVEC cells after 48 hrs by MTT assay
Assay type: cell-based
Settings: not given
Outline: as §1

Q: For `COc1ccc(NC(=O)[C@]23CC[C@@H](C)[C@H](C)[C@H]2C2=CC(=O)[C@@H]4[C@@]5(C)C[C@@H](O)[C@H](O)[C@@](C)(CO)[C@@H]5CC[C@@]4(C)[C@]2(C)CC3)cc1`, which IC50 is on record?
A: The IC50 was over 100 µM.

Q: For `C[C@H]1[C@H](C)CC[C@]2(C(=O)Nc3ccc(F)c(Cl)c3)CC[C@]3(C)C(=CC(=O)[C@@H]4[C@@]5(C)C[C@@H](O)[C@H](O)[C@@](C)(CO)[C@@H]5CC[C@]43C)[C@H]12`, which IC50 is on record?
A: The IC50 was over 100 µM.

Q: With `C[C@H]1[C@H](C)CC[C@]2(C(=O)Nc3ccc(Br)cc3)CC[C@]3(C)C(=CC(=O)[C@@H]4[C@@]5(C)C[C@@H](O)[C@H](O)[C@@](C)(CO)[C@@H]5CC[C@]43C)[C@H]12` as the molecule, how does the IC50 read?
A: Its IC50 is over 100 µM.

Q: For `Cc1ccc(C)c(NC(=O)[C@]23CC[C@@H](C)[C@H](C)[C@H]2C2=CC(=O)[C@@H]4[C@@]5(C)C[C@@H](O)[C@H](O)[C@@](C)(CO)[C@@H]5CC[C@@]4(C)[C@]2(C)CC3)c1`, which IC50 is on record?
A: Its IC50 is over 100 µM.

Q: With `C[C@H]1[C@H](C)CC[C@]2(C(=O)Nc3ccc(Cl)c(Cl)c3)CC[C@]3(C)C(=CC(=O)[C@@H]4[C@@]5(C)C[C@@H](O)[C@H](O)[C@@](C)(CO)[C@@H]5CC[C@]43C)[C@H]12` as the molecule, how does the IC50 read?
A: Its IC50 is over 100 µM.
